{"data": "Experimental data from different studies", "observed": "metabolic stability", "species": "human", "sample": "liver microsomes", "note": "Each line is one published result; the experiments were not run side by side."}
{"Compound": "COCC(=O)N1CCC[C@H](C(=O)NCc2nc(-c3ccc(Cl)cc3)cs2)C1", "conditions": "0.5 µM", "microsomal CLint": "25 µL/min/mg"}
{"Compound": "CN(C)CCOc1ccc2c(=O)c3c([nH]c2c1)CCCC3", "conditions": "1 µM, pH 7.4", "microsomal CLint": "8.08 µL/min/mg"}
{"Compound": "CCOc1ccc(Nc2c3c(nc4ccccc24)CCC3)cc1", "conditions": "0.5 µM", "microsomal CLint": "37 µL/min/mg"}
{"Compound": "NCCCOCC(=O)N1CCC[C@H](C(=O)NCc2nc(-c3ccc(C4CC4)cc3)cs2)C1", "conditions": "0.5 µM", "microsomal CLint": "11 µL/min/mg"}
{"Compound": "O=c1c2c([nH]c3cccc(Oc4ccc(OC(F)(F)F)cc4)c13)CCCC2", "conditions": "1 µM, pH 7.4", "microsomal CLint": "109 µL/min/mg"}
{"Compound": "O=C1c2ccccc2C(=O)N1CCCN1CCN(C(c2ccc(F)cc2)c2ccc(F)cc2)CC1", "conditions": "100 ng/mL", "microsomal CLint": "39 µL/min/mg"}
{"Compound": "N#Cc1ccc(-c2csc(CNC(=O)[C@H]3CCCN(C(=O)COC4CC4)C3)n2)cc1", "conditions": "0.5 µM", "microsomal CLint": "49 µL/min/mg"}
{"Compound": "Cc1ccc(Nc2cnnc3ccc(-c4ccc(N5CCN(C)CC5)cc4)cc23)cn1", "microsomal CLint": "36 µL/min/mg"}
{"Compound": "CC1(C)NC(=O)N(c2cccc(C(F)(F)F)n2)C1=O", "microsomal CLint": "< 7 µL/min/mg"}
{"Compound": "COc1ccc(Cn2cc(CO[C@@H]3O[C@H]4[C@H](OC[C@H]4O)[C@H]3O)nn2)cc1", "microsomal CLint": "< 14.4 µL/min/mg"}
{"Compound": "COc1cc(NC(=O)Cn2ccc3ccc(-c4cnn(C)c4)cc32)cc(OC)c1OC", "microsomal CLint": "62 µL/min/mg"}
{"Compound": "O=C(NCc1nc(-c2ccccc2)cs1)[C@H]1CCCN(C(=O)[C@@H]2CCCO2)C1", "conditions": "0.5 µM", "microsomal CLint": "36 µL/min/mg"}
{"Compound": "Cc1ccc(Oc2ccc(NC(=O)CNc3ccccc3-n3cncn3)cc2)cc1", "microsomal CLint": "98 µL/min/mg"}
{"Compound": "O=C(N1CCCCC1)C12CC(c3ccccc3)(C1)C2", "conditions": "2 µM, pH 7.4", "microsomal CLint": "24 µL/min/mg"}
{"Compound": "C[C@H]1[C@@H](C(=O)NCc2nc(-c3ccc(C#N)cc3)cs2)CCCN1C(=O)[C@H]1CCC(=O)O1", "conditions": "0.5 µM", "microsomal CLint": "8 µL/min/mg"}
{"Compound": "CN(CC(=O)Nc1ccc(N(C)c2ccc(Cl)c(F)c2)cc1)c1ccccc1N1CCCC1=O", "microsomal CLint": "218 µL/min/mg"}
{"Compound": "O=C(NCc1nc(-c2ccccc2)cs1)[C@H]1CCCN(C(=O)COCC2CC2)C1", "conditions": "0.5 µM", "microsomal CLint": "102 µL/min/mg"}
{"Compound": "CC1(C(F)(F)F)NC(=O)N(c2ccc(F)c(C(F)(F)F)c2)C1=O (centres unmarked)", "microsomal CLint": "< 7 µL/min/mg"}
{"Compound": "CCOc1ccc(-c2csc(CNC(=O)[C@H]3CCCN(C(=O)COC)C3)n2)cc1", "conditions": "0.5 µM", "microsomal CLint": "24 µL/min/mg"}
{"Compound": "O=c1c2c([nH]c3cc(Nc4ccc(OC(F)(F)F)cc4)ccc13)CCCC2", "conditions": "1 µM, pH 7.4", "microsomal CLint": "67 µL/min/mg"}
{"Compound": "CCCCCCCCCCCCCCCC(=O)NCCOC(=O)C[C@@H](CN)CC(C)C", "conditions": "1 µM, pH 7.4", "microsomal CLint": "22.9 µL/min/mg"}
{"Compound": "Cc1cc2c(C(=O)O)cccc2n1-c1nc2c(c(NCc3ccccc3)n1)CCCN2", "conditions": "1 µM, pH 7.4", "microsomal CLint": "9.07 µL/min/mg"}
{"Compound": "CCS(=O)(=O)N1CCC2(CC1)NC(=O)N(c1ccc(F)c(C(F)(F)F)c1)C2=O", "microsomal CLint": "< 7 µL/min/mg"}
{"Compound": "Cc1ccc(N(c2ccc(NC(=O)CN(C)c3ccccc3N3CCCC3=O)cn2)C(C)C)cc1", "microsomal CLint": "270 µL/min/mg"}
{"Compound": "CC1(C(F)F)NC(=O)N(c2ccc(F)c(C(F)(F)F)c2)C1=O (centres unmarked)", "microsomal CLint": "< 7 µL/min/mg"}
{"Compound": "O=c1c2ccc(Oc3ccc(OC(F)(F)F)cc3)cc2[nH]c2ccc(F)c(Cl)c12", "conditions": "1 µM, pH 7.4", "microsomal CLint": "7.54 µL/min/mg"}
{"Compound": "Cc1[nH]c(C)c(S(=O)(=O)Nc2ccc(C(F)(F)F)c(Cl)c2Cl)c1C(=O)N1CCC(F)(F)C1", "microsomal CLint": "7.4 µL/min/mg"}
{"Compound": "CC1(C)NC(=O)N(c2ccc3c(c2)OC(F)(F)O3)C1=O", "microsomal CLint": "< 7 µL/min/mg"}
{"Compound": "Cc1ccc(C(C)(C)c2ccc(NC(=O)CN(C)c3ccccc3N3CCCC3=O)cc2)cc1", "microsomal CLint": "263 µL/min/mg"}
{"Compound": "O=c1c2ccccc2[nH]c2cc(Oc3ccc(OC(F)(F)F)cc3)ccc12", "conditions": "1 µM, pH 7.4", "microsomal CLint": "20.9 µL/min/mg"}
{"Compound": "Cc1ccc(N(C)c2ccc(NC(=O)CN(C)c3cc(F)ccc3N3CCCC3=O)cc2)cc1", "microsomal CLint": "260 µL/min/mg"}
{"Compound": "O=C1NC(CF)(CF)C(=O)N1c1ccc(F)c(C(F)(F)F)c1", "microsomal CLint": "< 7 µL/min/mg"}
{"Compound": "O=c1c2ccc(OCc3cccc(OC(F)(F)F)c3)cc2[nH]c2cc(Cl)cc(F)c12", "conditions": "1 µM, pH 7.4", "microsomal CLint": "16.1 µL/min/mg"}
{"Compound": "Cc1cc(N2C(=O)NC(C)(C)C2=O)cc(C(F)(F)F)n1", "microsomal CLint": "< 7 µL/min/mg"}
{"Compound": "Cc1ccc(N(C)c2ccc(NC(=O)CN(C)c3ccccc3N3CCCC3=O)cc2)cc1", "microsomal CLint": "347 µL/min/mg"}
{"Compound": "O=c1c2c([nH]c3cc(Oc4ccc(OC(F)(F)F)cc4)c(F)cc13)CCCC2", "conditions": "1 µM, pH 7.4", "microsomal CLint": "72.5 µL/min/mg"}
{"Compound": "COc1cnc(Nc2cnnc3ccc(-c4ccc(N5CCN(C)CC5)cc4)cc23)nc1", "microsomal CLint": "93 µL/min/mg"}
{"Compound": "CC(C)N(c1ccc(C#N)cc1)c1ccc(NC(=O)CN(C)c2ccccc2N2CCCC2=O)cn1", "microsomal CLint": "309 µL/min/mg"}
{"Compound": "CC(C)NCCOCC(=O)N1CCC[C@H](C(=O)NCc2nc(-c3ccc(C(F)(F)F)cc3)cs2)C1", "conditions": "0.5 µM", "microsomal CLint": "13 µL/min/mg"}
{"Compound": "Cc1ccc(Oc2ccc(NC(=O)COc3ccccc3N3CCCC3=O)cc2)cc1", "microsomal CLint": "132 µL/min/mg"}
{"Compound": "O=c1c2c(F)cc(Cl)cc2[nH]c2cccc(Oc3ccc(OC(F)(F)F)cc3)c12", "conditions": "1 µM, pH 7.4", "microsomal CLint": "5.86 µL/min/mg"}
